Results on one compound are retold here after ChEMBL document CHEMBL1773023, “Potent and selective phosphopeptide mimetic prodrugs targeted to the Src homology 2 (SH2) domain of signal transducer and activator of transcription 3” (J Med Chem, 2011).

In assay [1] the target is T1, Signal transducer and activator of transcription 3 (Homo sapiens, UniProt P40763). The assay can be described thus: Inhibition of SH2 domain of Stat3 in human MDA-MB-468 cells assessed as reduction of phosphorylated Stat3 level in cell nucleus at 5 uM after 2 hrs by fluorescence immunohistochemical analysis. The assay is classed as cell-based. Summed up:
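MDA-MB-468 cells on slides treated with 5 μM prodrug or DMSO for 2 h, fixed in 4% paraformaldehyde, permeabilized with 0.5% Triton X-100, blocked in 3% BSA, stained with anti-pTyr705 Stat3 and Alexa Fluor 594 secondary; confocal imaging at fixed microscope settings.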

A further assay deals with A549. The assay can be described thus: Cytotoxicity against human A549 cells assessed as cell growth inhibition at 5 to 10 uM after 72 hrs by MTT assay. The assay is classed as functional. Summed up: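 Cell lines with constitutive Stat3 phosphorylation (melanoma, NSCLC) exposed to prodrug at 5–10 μM. Percent growth inhibition recorded.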
(In general: Tetrazolium assays rely on reduction of a dye to a coloured formazan, in cell work by metabolically active cells.)

Assay [2] has as its target RAC-alpha serine/threonine-protein kinase (Homo sapiens) (UniProt P31749). The assay can be described thus: Inhibition of Akt phosphorylation at Ser473 in human HCC-827 cells at 5 uM after up to 24 hrs by Western blotting. It is filed as cell-based. A general note: A western blot detects proteins with antibodies after separation by electrophoresis.
Assay [3] relates to MDA-MB-468. The assay can be described thus: Selectivity ratio of inhibition of IFNgamma-induced Stat1 phosphorylation at Tyr701 to inhibition of EGF-induced SH2 domain of Stat3 phosphorylation at Tyr705 in human MDA-MB-468 cells. The assay is classed as cell-based.
The nature of assay [4]: Cytotoxicity against human HCC827 cells after 72 hrs by SRB assay. It is filed as functional, cell-based. Conditions: HCC827, 72 h. The procedure, abridged:
(§1)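 Cancer cell lines (MCF-7, SKOV3-ip, HCC-827) dosed daily with prodrug for three days; viability by SRB assay.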
(In general: In SRB staining, fixed cells bind dye roughly in proportion to their protein.)

Assay [5] addresses T1, Signal transducer and activator of transcription 3. The assay can be described thus: Inhibition of SH2 domain of Stat3 phosphorylation at Tyr705 in human HCC-827 cells at 5 uM after 4 hrs by Western blotting. It is filed as cell-based. Summed up:
(§2)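 HCC-827 NSCLC cells treated with 5 μM prodrug and sampled over a time course from 10 min to 24 h; pStat3 by Western blot.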

For assay [6], the target named is T2, Signal transducer and activator of transcription 5A (Homo sapiens) (UniProt P42229).
T2 sequence (whole entry): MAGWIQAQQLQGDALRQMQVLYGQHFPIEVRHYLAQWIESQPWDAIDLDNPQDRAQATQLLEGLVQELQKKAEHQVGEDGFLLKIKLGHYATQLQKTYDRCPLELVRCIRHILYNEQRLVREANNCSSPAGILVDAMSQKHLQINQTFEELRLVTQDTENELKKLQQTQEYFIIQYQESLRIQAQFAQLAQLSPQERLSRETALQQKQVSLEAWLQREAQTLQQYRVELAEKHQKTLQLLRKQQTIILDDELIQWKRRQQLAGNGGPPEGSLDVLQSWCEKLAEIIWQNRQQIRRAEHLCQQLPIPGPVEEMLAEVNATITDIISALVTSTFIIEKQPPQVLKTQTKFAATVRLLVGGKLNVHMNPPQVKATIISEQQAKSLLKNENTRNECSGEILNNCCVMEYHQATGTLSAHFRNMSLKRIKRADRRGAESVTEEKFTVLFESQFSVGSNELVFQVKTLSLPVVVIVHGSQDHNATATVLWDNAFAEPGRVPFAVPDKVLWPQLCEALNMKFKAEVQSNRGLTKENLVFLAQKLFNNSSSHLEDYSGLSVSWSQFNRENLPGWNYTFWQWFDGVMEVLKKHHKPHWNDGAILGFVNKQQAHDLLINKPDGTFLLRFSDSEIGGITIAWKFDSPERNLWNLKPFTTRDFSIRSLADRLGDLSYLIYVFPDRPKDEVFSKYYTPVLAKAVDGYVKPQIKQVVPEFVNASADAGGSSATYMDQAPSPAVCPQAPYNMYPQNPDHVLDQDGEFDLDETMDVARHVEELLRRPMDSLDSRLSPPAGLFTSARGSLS
The assay can be described thus: Inhibition of EGF-induced SH2 domain of Stat5 phosphorylation at Tyr694 in human MDA-MB-468 cells at 5 uM treated 1.5 hrs before EGF challenge measured after 30 mins by Western blotting. The assay is classed as cell-based. Summed up:
(§3)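 MDA-MB-468 cells pretreated 1.5 h with prodrug (5 μM), then EGF 100 ng/mL for 30 min; lysates split onto three PVDF blots probed for phospho/total Stat3, pSer473/total Akt, and phospho/total Stat5.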

Assay [7] addresses T1, Signal transducer and activator of transcription 3. The assay can be described thus: Inhibition of IL6-induced SH2 domain of Stat3 phosphorylation at Tyr705 in human A375 cells up to 10 uM treated 1.5 hrs before IL6 challenge measured after 30 mins by Western blotting. It is filed as cell-based. Conditions: A-375. Summed up: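 Hey, MeWo and A375 cells (3×10^5/well, RPMI1640, overnight, fresh medium) given increasing prodrug concentrations for 2 h, with IL-6 10 ng/mL during the final 30 min; pStat3 and total Stat3 by Western blot.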

The next assay has as its system MCF7. The assay can be described thus: Cytotoxicity against human MCF7 cells after 72 hrs by SRB assay. It is filed as functional, cell-based. The note with it: MCF7, 72 h. The procedure, abridged:
as §1

The target of assay [8] is T1, Signal transducer and activator of transcription 3. The assay can be described thus: Inhibition of SH2 domain of Stat3 constitutive phosphorylation at Tyr705 in human MDA-MB-468 cells at 0.5 uM after 2 hrs by Western blotting. It is filed as cell-based. Summed up:
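MDA-MB-468 cells (4×10^5/well, DMEM 10% FCS, overnight) given prodrug from freshly made 10 mM DMSO stock for 2 h. Lysates in Hepes pH 7.4 Triton buffer with phosphatase/protease inhibitors; 12 μg protein on 8% SDS-PAGE, PVDF, probed for pStat3 Y705 by ECL, then stripped and reprobed for total Stat3.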

The target is the same in assay [9]. The assay can be described thus: Inhibition of SH2 domain of Stat3 phosphorylation at Tyr705 in human HCC-827 cells at 5 uM after 24 hrs by Western blotting. The assay is classed as cell-based. Summed up:
as §2

Assay [10] relates to MDA-MB-468. The assay can be described thus: Decrease of cyclin D1 gene expression in human MDA-MB-468 cells at 5 uM. The assay is classed as functional, cell-based.
The target of assay [11] is T1, Signal transducer and activator of transcription 3. The assay can be described thus: Inhibition of EGF-induced SH2 domain of Stat3 phosphorylation at Tyr705 in human MDA-MB-468 cells at 5 uM treated 1.5 hrs before EGF challenge measured after 30 mins by Western blotting. It is filed as cell-based. Summed up:
as §3

pIC50: −log10 of the molar value. Active and inactive are the calls of the source. The rule behind the calls is not given here. Where only a bound is given, the exact number is not on record here.

T1 sequence (P40763 whole entry, the tested form may be a part): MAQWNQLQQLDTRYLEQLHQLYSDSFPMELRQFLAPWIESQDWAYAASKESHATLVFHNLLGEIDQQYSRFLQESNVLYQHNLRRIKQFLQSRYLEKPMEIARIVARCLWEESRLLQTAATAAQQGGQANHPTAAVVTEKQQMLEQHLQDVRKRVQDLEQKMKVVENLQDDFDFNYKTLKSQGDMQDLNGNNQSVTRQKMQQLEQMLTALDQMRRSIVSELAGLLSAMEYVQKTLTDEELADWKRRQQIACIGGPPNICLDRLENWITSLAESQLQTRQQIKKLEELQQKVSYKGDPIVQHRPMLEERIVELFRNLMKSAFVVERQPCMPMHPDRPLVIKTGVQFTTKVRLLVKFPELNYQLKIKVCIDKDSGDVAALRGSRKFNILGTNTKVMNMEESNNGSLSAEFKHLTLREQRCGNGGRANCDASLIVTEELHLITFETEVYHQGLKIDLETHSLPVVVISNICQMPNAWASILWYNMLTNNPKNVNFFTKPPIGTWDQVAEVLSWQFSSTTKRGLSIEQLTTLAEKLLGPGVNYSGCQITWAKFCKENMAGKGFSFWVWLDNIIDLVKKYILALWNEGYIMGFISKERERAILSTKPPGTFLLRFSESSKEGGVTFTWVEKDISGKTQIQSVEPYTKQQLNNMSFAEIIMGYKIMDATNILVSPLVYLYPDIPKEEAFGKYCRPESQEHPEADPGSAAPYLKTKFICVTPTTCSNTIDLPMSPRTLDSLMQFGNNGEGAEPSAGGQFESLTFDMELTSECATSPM
Chain of RAC-alpha serine/threonine-protein kinase (Homo sapiens) (P31749 whole entry, the tested form may be a part): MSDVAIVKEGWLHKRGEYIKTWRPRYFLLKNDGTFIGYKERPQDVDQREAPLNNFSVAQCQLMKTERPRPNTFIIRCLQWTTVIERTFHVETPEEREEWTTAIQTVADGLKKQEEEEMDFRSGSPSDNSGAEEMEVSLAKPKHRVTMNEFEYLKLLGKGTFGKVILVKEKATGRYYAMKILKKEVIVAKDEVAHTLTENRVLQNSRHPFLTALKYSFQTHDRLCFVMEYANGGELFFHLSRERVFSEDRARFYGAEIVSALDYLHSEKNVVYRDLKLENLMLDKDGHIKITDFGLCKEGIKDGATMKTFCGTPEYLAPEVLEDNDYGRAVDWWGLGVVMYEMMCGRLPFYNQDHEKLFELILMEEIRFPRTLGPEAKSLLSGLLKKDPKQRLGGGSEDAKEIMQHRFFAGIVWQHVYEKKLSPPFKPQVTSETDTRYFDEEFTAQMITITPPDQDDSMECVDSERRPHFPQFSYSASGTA

By pIC50 is commonly meant the negative decadic logarithm of the IC50, by convention in mol/L. As for `C/C(=C\C(=O)N[C@H]1CCc2cccc3c2N(C1=O)[C@H](C(=O)N[C@H](C)CCC(N)=O)C3)c1ccc(C(F)(F)P(=O)(OCOC(=O)C(C)(C)C)OCOC(=O)C(C)(C)C)cc1`, the inhibition entry in [1], in assay [5], in assay [7], in assay [8], in [9] and in assay [11] was “Active” throughout. Further, the “growth inhibition (GI)” value in the assay on A549 was <20%. In addition, the inhibition result in assay [2] and in assay [6] was “inactive” throughout. The Ratio with MDA-MB-468 [3] worked out at 10. The pIC50 (in assay [4]; in the assay on MCF7) was < 4.52 in each case. The result with MDA-MB-468 [10] was inactive.
